Experimental data taken from ChEMBL document CHEMBL1148895, “New cytotoxic cyclic peptides and dianthramide from Dianthus superbus” (J Nat Prod, 2004).
Converted amounts (≈) assume the structure as drawn. Residues, ends and D or L forms follow the SMILES beside them.

Legend:
A549 = assay: Cytotoxicity against human A549 cells after 3 days by MTT assay; type: functional, cell-based; settings: A549, 72 h
In short: (§1)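 Freshly trypsinized cells were seeded at 5000-10 000 per well, with compounds added from a DMSO-diluted stock. After 3 days of culture, attached cells were incubated with MTT (0.5 mg/mL) for 1 h and then solubilized in DMSO. Absorbance was read at 550 nm.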

MCF7 = assay: Cytotoxicity against human MCF7 cells after 3 days by MTT assay; type: functional, cell-based; settings: MCF7, 72 h
In short: as §1, with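 “nm. IC50 is the concentration that reduced cell growth by 50%.” for “nm.”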

HepG2 = assay: Cytotoxicity against human HepG2 cells after 3 days by MTT assay; type: functional, cell-based; settings: HepG2, 72 h; in short: as §1
[1] = Cytotoxicity against human Hep3B cells after 3 days by MTT assay; type: functional, cell-based, Hep 3B2; settings: 72 h
In short: as §1, with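 “nm. IC50 is the concentration that reduced cell growth by 50%.” for “nm.”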

MDA-MB-231 = assay: Cytotoxicity against human MDA-MB-231 cells after 3 days by MTT assay; type: functional, cell-based; settings: MDA-MB-231, 72 h
In short: as §1, with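 “nm. IC50 is the concentration that reduced cell growth by 50%.” for “nm.”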

## COC(=O)c1ccc(OC)cc1NC(=O)c1ccccc1O [4-METHOXYDIANTHRAMIDE B]
A549
  IC50: > 20 µg/mL
MCF7
  IC50: > 20 µg/mL
HepG2
  IC50: 4.08 µg/mL (≈ 13.5 µM)
[1]
  IC50: 16 µg/mL (≈ 53.2 µM)
MDA-MB-231
  IC50: > 20 µg/mL

## CC[C@H](C)[C@@H]1NC(=O)[C@@H]2CCCN2C(=O)CNC(=O)[C@H](C(C)C)NC(=O)[C@H](Cc2ccccc2)NC(=O)[C@H](CO)NC1=O (cyclo(FVGPIS))
A549
  IC50: > 20 µg/mL
MCF7
  IC50: > 20 µg/mL
HepG2
  IC50: 2.37 µg/mL (≈ 3.95 µM)
[1]
  IC50: > 20 µg/mL
MDA-MB-231
  IC50: > 20 µg/mL

## COc1cccc2c1C(=O)c1c(O)c3c(c(O)c1C2=O)C[C@@](O)(C(=O)CO)C[C@@H]3O[C@H]1C[C@H](N)[C@H](O)[C@H](C)O1 [DOXORUBICIN]
MCF7
  IC50: 1.21 µg/mL (≈ 2.23 µM)
[1]
  IC50: 0.31 µg/mL (≈ 0.57 µM)
MDA-MB-231
  IC50: 0.73 µg/mL (≈ 1.34 µM)

## CC[C@H](C)[C@@H]1NC(=O)[C@H](C(C)C)NC(=O)[C@H](Cc2ccc(O)cc2)NC(=O)[C@H](Cc2ccccc2)NC(=O)[C@@H]2CCCN2C(=O)CNC1=O (cyclo(FYVIGP))
A549
  IC50: > 20 µg/mL
MCF7
  IC50: > 20 µg/mL
HepG2
  IC50: 17.2 µg/mL (≈ 25.4 µM)
[1]
  IC50: > 20 µg/mL
MDA-MB-231
  IC50: > 20 µg/mL

## CC[C@H](C)[C@@H]1NC(=O)[C@@H]2CCCN2C(=O)[C@@H]2CCCN2C(=O)[C@H](CC(C)C)NC(=O)[C@H](CO)NC(=O)CNC(=O)[C@H](Cc2ccccc2)NC1=O (cyclo(FGSLPPI))
A549
  IC50: > 20 µg/mL
MCF7
  IC50: > 20 µg/mL
HepG2
  IC50: > 20 µg/mL
[1]
  IC50: > 20 µg/mL
MDA-MB-231
  IC50: > 20 µg/mL
